Values after ≈ are worked out from the molar mass of the structure shown.
Columns and labels:
Format in all cases: functional
Enterobacter cloacae = assay: Antibacterial activity was determined against gram negative organism, Enterobacter cloacae MA2646; conditions: Enterobacter cloacae; read-out: MIC
Escherichia coli [1] = assay: Antibacterial activity was determined against gram negative organism, Escherichia coli vogel; conditions: Escherichia coli; read-out: MIC
In short: (§1)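 MIC (µg/mL) by standard microtitration against a panel of 10 Gram-positive and Gram-negative organisms; values averaged from multiple experiments.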

Escherichia coli [2] = assay: The in vivo potency was determined in female charles river CD-1 mice infected with Escherichia coli after peroral administration; conditions: Escherichia coli, po; read-out: PD50
In short: (§2)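 Acute lethal systemic infection in female CD-1 mice, 16 mice per route; single dose given orally by gavage at the time of challenge; median protective dose (PD50, mg/kg) determined.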

Escherichia coli [3] = assay: The in vivo potency was determined in female charles river CD-1 mice infected with Escherichia coli after sc administration; conditions: Escherichia coli, sc; read-out: PD50
In short: (§3)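 Acute lethal systemic infection in female CD-1 mice, 16 mice per route; single subcutaneous dose given at the time of challenge; median protective dose (PD50, mg/kg) determined.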

[4] = (§4) MIC ratio measured as the mean MICs of gram-negative bacteria
In short: (§5)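 Geometric mean of the microtitration MICs (µg/mL) over the Gram-negative organisms, and separately over the Gram-positive organisms, of the 10-strain panel; individual MICs averaged from multiple experiments.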

Klebsiella pneumoniae = assay: Antibacterial activity was determined against gram negative organism, Klebsiella pneumoniae MGH-2; conditions: Klebsiella pneumoniae; read-out: MIC; in short: as §1
Streptococcus pyogenes [5] = assay: The in vivo potency was determined in female charles river CD-1 mice infected with Streptococcus pyogenes after peroral administration; conditions: Streptococcus pyogenes, po; read-out: PD50; in short: as §2
Streptococcus pyogenes [6] = assay: The in vivo potency was determined in female charles river CD-1 mice infected with Streptococcus pyogenes after sc administration; conditions: Streptococcus pyogenes, sc; read-out: PD50; in short: as §3
Pseudomonas aeruginosa = assay: Antibacterial activity was determined against gram negative organism, Pseudomonas aeruginosa UI-18; conditions: Pseudomonas aeruginosa; read-out: MIC; in short: as §1
Bacteria [7] = assay: Antibacterial activity was determined against gram negative organism, Providencia rettgeri. M1771; conditions: Bacteria; read-out: MIC; in short: as §1
Staphylococcus aureus [8] = assay: (§6) Antibacterial activity was determined against gram positive organism, Staphylococcus aureus H228; conditions: Staphylococcus aureus; read-out: MIC; in short: as §1
Streptococcus pneumoniae [9] = assay: (§7) Antibacterial activity was determined against gram positive organism, Streptococcus pneumoniae SV-1; conditions: Streptococcus pneumoniae; read-out: MIC; in short: as §1
Enterococcus faecalis = assay: Antibacterial activity was determined against gram positive organism, Streptococcus faecalis MGH-2; conditions: Enterococcus faecalis; read-out: MIC; in short: as §1
Staphylococcus aureus [10] = assay: (§8) Antibacterial activity was determined against gram positive organism, Staphylococcus aureus UC76; in short: as §1
Streptococcus pyogenes [11] = assay: Antibacterial activity was determined against gram positive organism, Streptococcus pyogenes C203; conditions: Streptococcus pyogenes; read-out: MIC; in short: as §1
[12] = (§9) MIC ratio measured as the mean MICs of gram-positive bacteria; in short: as §5
[13] = target: T1, DNA gyrase (Escherichia coli) (UniProt P0AES6+P0AES4); assay: Minimum inhibitory concentration against Escherichia coli DNA-gyrase in supercoiling assay
Bacteria [14] = assay: MIC ratio measured as the mean MICs of gram-positive values; in short: as §5
Streptococcus pneumoniae [15] = assay: The in vivo potency was determined in female charles river CD-1 mice infected with Streptococcus pneumoniae after peroral administration; conditions: Streptococcus pneumoniae, po; read-out: PD50; in short: as §2
Streptococcus pneumoniae [16] = assay: The in vivo potency was determined in female charles river CD-1 mice infected with Streptococcus pneumoniae after sc administration; conditions: Streptococcus pneumoniae, sc; read-out: PD50; in short: as §3
Bacteria [17] = assay: MIC ratio measured as the mean MICs of gram-negative; in short: as §5
[18] = target: T1, DNA gyrase (Escherichia coli); assay: Minimum inhibitory concentration against Escherichia coli DNA-gyrase supercoiling assay
Streptococcus pneumoniae [19] = assay: as §7
In short: (§10)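 Broth microtitration MIC against a panel of 10 Gram-positive and Gram-negative organisms; MIC in µg/mL, averaged over multiple experiments.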

Staphylococcus aureus [20] = assay: as §6; in short: as §10
Staphylococcus aureus [21] = assay: as §8; in short: as §10; remark: listed apart in the source
Bacteria [22] = assay: as §4; in short: as §5
Bacteria [23] = assay: as §9; in short: as §5
[24] = Staphylococcus aureus, read-out: MIC

| Structure (SMILES) | MIC (Enterobacter cloacae) [µg/mL] | MIC (Escherichia coli [1]) [µg/mL] | ED50 (Escherichia coli [2]) [mg/kg] | ED50 (Escherichia coli [3]) [mg/kg] | Ratio [4] | MIC (Klebsiella pneumoniae) [µg/mL] | ED50 (Streptococcus pyogenes [5]) [mg/kg] | ED50 (Streptococcus pyogenes [6]) [mg/kg] | MIC (Pseudomonas aeruginosa) [µg/mL] | MIC (Bacteria [7]) [µg/mL] | MIC (Staphylococcus aureus [8]) [µg/mL] | MIC (Streptococcus pneumoniae [9]) [µg/mL] | MIC (Enterococcus faecalis) [µg/mL] | MIC (Staphylococcus aureus [10]; [24]) [µg/mL] | MIC (Streptococcus pyogenes [11]) [µg/mL] | Ratio [12] | MIC [13] [µg/mL] | ED50 (Streptococcus pneumoniae [15]) [mg/kg] | ED50 (Streptococcus pneumoniae [16]) [mg/kg] | Geometric mean MIC over Gram-negative bacteria (µg/mL) (Bacteria [22]) | also measured |
| --- | --- | --- | --- | --- | --- | --- | --- | --- | --- | --- | --- | --- | --- | --- | --- | --- | --- | --- | --- | --- | --- |
| CC1CN(c2c(F)c(N)c3c(=O)c(C(=O)O)cn(C4CC4)c3c2Cl)CC(C)N1 (stereo unspecified) | 0.1 (≈ 0.245 µM) | 0.05 (≈ 0.122 µM) | 2 | 1 | 0.23 | 0.2 (≈ 0.489 µM) | 10 | 8 | 1.6 (≈ 3.91 µM) | 0.4 (≈ 0.978 µM) | 0.1 (≈ 0.245 µM) | 0.1 (≈ 0.245 µM) | 0.4 (≈ 0.978 µM) | 0.025 (≈ 0.0611 µM) | 0.2 (≈ 0.489 µM) | 0.11 | – | – | – | – | – |
| NC1CCN(c2c(F)c(O)c3c(=O)c(C(=O)O)cn(C4CC4)c3c2F)C1 (stereo unspecified) | 0.013 (≈ 0.0356 µM) | 0.013 (≈ 0.0356 µM) | 2 | 0.5 | – | 0.025 (≈ 0.0684 µM) | 90 | 11 | 0.2 (≈ 0.547 µM) | 0.05 (≈ 0.137 µM) | 0.1 (≈ 0.274 µM) | 0.05 (≈ 0.137 µM) | 0.1 (≈ 0.274 µM) | 0.025 (≈ 0.0684 µM) | 0.05 (≈ 0.137 µM) | – | 0.5 (≈ 1.37 µM) | 107 | 18 | – | Ratio (Bacteria [14]): 0.057; Ratio (Bacteria [17]): 0.034 |
| CC1CN(c2cc3c(c(N)c2F)c(=O)c(C(=O)O)cn3-c2ccc(F)cc2F)CCN1 (stereo unspecified) | 0.2 (≈ 0.463 µM) | 0.1 (≈ 0.231 µM) | – | – | 0.3 | 0.2 (≈ 0.463 µM) | – | – | 1.6 (≈ 3.7 µM) | 0.4 (≈ 0.925 µM) | – | – | 0.4 (≈ 0.925 µM) | – | 0.4 (≈ 0.925 µM) | 0.2 | – | – | – | – | MIC [18]: 2.5 µg/mL (≈ 5.78 µM); MIC (Streptococcus pneumoniae [19]): 0.2 µg/mL (≈ 0.463 µM); MIC (Staphylococcus aureus [20]): 0.2 µg/mL (≈ 0.463 µM); MIC (Staphylococcus aureus [21]): 0.05 µg/mL (≈ 0.116 µM) |
| CCNCC1CCN(c2c(F)c(N)c3c(=O)c(C(=O)O)cn(C4CC4)c3c2F)C1 (stereo unspecified) | 0.05 (≈ 0.123 µM) | 0.05 (≈ 0.123 µM) | 16 | 2 | – | 0.05 (≈ 0.123 µM) | 16 | 5 | 0.2 (≈ 0.492 µM) | 0.1 (≈ 0.246 µM) | 0.013 (≈ 0.032 µM) | 0.003 (≈ 0.00738 µM) | 0.025 (≈ 0.0615 µM) | 0.003 (≈ 0.00738 µM) | 0.013 (≈ 0.032 µM) | – | 0.5 (≈ 1.23 µM) | 5 | 3 | 0.075 | Geometric mean MIC over Gram-positive bacteria (µg/mL) (Bacteria [23]): 0.0082 |
| Nc1c(F)c(N2CCC(N)C2)c(Cl)c2c1c(=O)c(C(=O)O)cn2C1CC1 (stereo unspecified) | 0.025 (≈ 0.0657 µM) | 0.025 (≈ 0.0657 µM) | 6 | 1 | 0.076 | 0.05 (≈ 0.131 µM) | – | – | 0.8 (≈ 2.1 µM) | 0.1 (≈ 0.263 µM) | 0.1 (≈ 0.263 µM) | 0.1 (≈ 0.263 µM) | 0.1 (≈ 0.263 µM) | – | 0.1 (≈ 0.263 µM) | 0.076 | – | – | – | – | MIC (Staphylococcus aureus [10]): 0.025 µg/mL (≈ 0.0657 µM) |
| Nc1c(F)c(N2CCC(N)C2)c(F)c2c1c(=O)c(C(=O)O)cn2C1CC1 (stereo unspecified) | 0.006 (≈ 0.0165 µM) | 0.006 (≈ 0.0165 µM) | 2 | 1 | – | 0.013 (≈ 0.0357 µM) | 20 | 9 | 0.1 (≈ 0.274 µM) | 0.025 (≈ 0.0686 µM) | 0.05 (≈ 0.137 µM) | 0.025 (≈ 0.0686 µM) | 0.05 (≈ 0.137 µM) | 0.013 (≈ 0.0357 µM) | 0.025 (≈ 0.0686 µM) | – | 0.5 (≈ 1.37 µM) | 28 | 8 | 0.016 | Geometric mean MIC over Gram-positive bacteria (µg/mL) (Bacteria [23]): 0.029 |
| CC1CN(c2c(F)c(N)c3c(=O)c(C(=O)O)cn(C4CC4)c3c2F)CCN1 (stereo unspecified) | 0.013 (≈ 0.0344 µM) | 0.013 (≈ 0.0344 µM) | 0.5 | 0.2 | – | 0.025 (≈ 0.0661 µM) | 20 | 18 | 0.4 (≈ 1.06 µM) | 0.05 (≈ 0.132 µM) | 0.05 (≈ 0.132 µM) | 0.05 (≈ 0.132 µM) | 0.1 (≈ 0.264 µM) | 0.025 (≈ 0.0661 µM) | 0.2 (≈ 0.529 µM) | – | 1 (≈ 2.64 µM) | 20 | 15 | 0.038 | Geometric mean MIC over Gram-positive bacteria (µg/mL) (Bacteria [23]): 0.066 |
| CCn1cc(C(=O)O)c(=O)c2cc(F)c(N3CCNCC3)cc21 [NORFLOXACIN] | 0.1 (≈ 0.313 µM) | 0.025 (≈ 0.0783 µM) | – | – | 0.057 | 0.05 (≈ 0.157 µM) | – | – | 0.2 (≈ 0.626 µM) | 0.025 (≈ 0.0783 µM) | – | – | 1.6 (≈ 5.01 µM) | – | 0.8 (≈ 2.51 µM) | 0.61 | – | – | – | – | MIC (Streptococcus pneumoniae [19]): 1.6 µg/mL (≈ 5.01 µM); MIC (Staphylococcus aureus [20]): 0.8 µg/mL (≈ 2.51 µM); MIC (Staphylococcus aureus [21]): 0.05 µg/mL (≈ 0.157 µM) |
